Screens as filed in PubChem BioAssay.
Most compounds without a hit are left out; they make up all but 1.3% or so of the library.
TDP2 inh – blocks human TDP2 phosphodiesterase activity; hit rate 0.34% among 370,000; AID 720702; recombinant TDP2, T5PNP hydrolysis, p-nitrophenol absorbance 415 nm; inhibition, % at 12.8 µM; O95551;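 active = inhibition above the mean of all tested compounds plus 3 SD, set per campaign, cut at about 25% in these data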;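 note: 0% = DMSO with enzyme and 100% = buffer with substrate but no TDP2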
Target sequence (O95551 whole entry, looked up): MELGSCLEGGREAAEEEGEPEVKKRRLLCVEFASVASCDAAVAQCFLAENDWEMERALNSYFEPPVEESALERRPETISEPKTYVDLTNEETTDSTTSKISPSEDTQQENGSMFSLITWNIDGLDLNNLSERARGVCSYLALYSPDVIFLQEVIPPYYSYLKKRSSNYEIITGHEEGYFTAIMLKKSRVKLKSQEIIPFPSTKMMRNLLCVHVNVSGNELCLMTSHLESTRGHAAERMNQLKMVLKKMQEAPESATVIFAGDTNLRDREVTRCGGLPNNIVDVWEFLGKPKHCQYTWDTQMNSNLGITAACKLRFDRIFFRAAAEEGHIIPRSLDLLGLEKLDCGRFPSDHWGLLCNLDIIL
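System – recombinant human TDP2 · Amount – 120 nM TDP2 per well · Buffer or medium – Mg2+-containing Tris-HCl buffer, pH 7.5 · Reagent – T5PNP substrate, 5 mM · Dosing – 12.8 µM single point, 1% DMSO · Incubation – 2 h at 37 °C · Measured by – epi absorbance · Read-out basis – percent inhibition · Benchmarks – high control without enzyme, low control DMSO plus TDP2 · Repeats – singlicate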
CASP6 VEID inh – inhibitors of human caspase-6; purified caspase-6, Z-VEID-R110 cleavage fluorescence; inhibition, % at 12.5 µM; hit rate 0.53% among 350,000;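 active = mean inhibition across replicates at least about 35%, with every replicate also reaching that limit, limit read from the data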;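 note: 0% = median of neutral control wells and 100% = no fluorescence left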
LEDGF integ inh – blocks HIV-1 LEDGF/p75-dependent DNA integration; TR-FRET IN-LEDGF/p75 DNA integration, Eu/Cy5; hit rate 0.64% among 370,000; AID 743269; inhibition, % at 3.7 µM;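 active = inhibition above the screen-wide mean plus 3 SD, cut at about 13% in these data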;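 note: signal is the Cy5 over europium emission ratio at 671 and 618 nm; 0% = plate median of compound wells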
UCH37 inh – inhibitors of human deubiquitinating enzyme UCH37; AID 588478; inhibition, % (no concentration beside the values); Q9Y5K5; purified proteasome/UCH37, Ub-AMC cleavage fluorescence; hit rate 0.33% among 330,000;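 active = mean inhibition over replicate wells above about 20%, limit read from the data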;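 note: 0% = compound-free wells with enzyme and 100% = wells lacking proteasome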
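Signal – fluorescence, ex 355 nm, em 460 nm · System – Proteasome-bound UCH37 · Input – 0.15 nM proteasome as dispensed · Timing – 30 min preincubation with enzyme, 25 min cleavage at room temperature · Read-out basis – percent inhibition of cleavage signal versus uninhibited and no-proteasome wells · Medium – Tris-HCl pH 7.4 with ATP-MgCl2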
NSD2 inh – blocks human histone methyltransferase NSD2. NSD2 peptide methylation, AlphaScreen, 120 min. hit rate 0.54% among 310,000. inhibition, % at 12.5 µM. O96028; in the data active = inhibition above about 50%
Active calls of the source: *; . = no result given.

SMILES	TDP2 inh	CASP6 VEID inh	LEDGF integ inh	UCH37 inh	NSD2 inh
CC(C)(C)OC(=O)CNC(=O)c1nc[nH]c1C(=O)N1CCN(C(=O)OC(C)(C)C)CC1	2	-1	2	-2	.
COc1ccc(N(C(C)C(=O)N/N=C/c2ccc(OC(C)C)cc2)S(C)(=O)=O)cc1 (configuration not stated)	2	8	2	.	.
O=C(c1ccc(=O)oc1)N1CCCc2ccccc21	6	.	22*	0	92*
O=C(NN=Cc1ccc(OC(=O)c2ccccc2)cc1)c1ccc(CN2CCOCC2)cc1	.	.	.	3	.
COC(=O)c1ccc(CNC(=O)COC(=O)c2ccccc2-c2ccccc2)cc1	-6	59*	1	2	2
CC(C)(C)OC(=O)N[C@@H](Cc1c[nH]c2ccccc12)c1nnc(SCC(N)=O)o1	-4	.	5	2	-1
O=C(NN=C(c1ccccc1)c1ccncc1)c1ccc2c(c1)OCO2	.	.	.	5	.
O=c1[nH]c(/C=C\c2cccs2)nc(O)c1[N+](=O)[O-]	0	22	2	21*	11
O=C(C=NO)NCc1cccnc1	.	.	.	4	.
CC(/C=C1\SC(=S)N(CCC(=O)Nc2cccc(C(=O)O)c2)C1=O)=C\c1ccccc1	1	70*	1	22*	20
COc1cc(C=NNC(=O)OC(C)(C)C)ccc1OC(=O)c1ccco1	.	.	.	5	.
CCOC(=O)C1=c2sc(=Cc3ccncc3)c(=O)n2C(N)=C(C(=O)OC)C1c1ccncc1 (configuration not stated)	.	.	.	6	.
N#C/C(=C\c1ccc(O)c([N+](=O)[O-])c1)c1nc2ccccc2s1	-11	15	2	5	11
O=C1c2ccccc2C(=O)c2c1oc(C(F)(F)F)c2C(=O)c1ccccc1	2	.	0	24*	20
CS(=O)(=O)N(CC(=O)N1CCCCCC1)c1ccccc1	7	.	1	1	-3
CC(C)(C)c1ccc(C(=O)NC(=S)N2CCCC2)cc1	-15	-1	3	2	1
O=c1cc(-c2ccc(O)c(O)c2)oc2cc(O)c([C@@H]3O[C@H](CO)[C@@H](O)[C@H](O)[C@H]3O)c(O)c12	-3	6	57*	5	.
CN1C(=O)c2cc(NC(=O)c3cccc(F)c3)ccc2OC[C@@H]2O[C@@H](CC(=O)N3CCc4ccccc4C3)CC[C@H]21	.	56*	.	.	.
O=C(NCc1ccncc1)C(=NO)c1ccccc1	.	.	.	0	.
O=C(O)c1c2c(nc3ccc(S(=O)(=O)N4CCC(C(=O)NCc5ccccc5Cl)CC4)cc13)CCCC2	-5	44*	-2	-2	5
Cc1ccc(S(=O)(=O)/N=C2/NC(=O)/C(=C/c3cc([N+](=O)[O-])ccc3O)S2)cc1	-11	37*	10	.	11
NC(=N\N=Cc1ccco1)/C(N)=N/N=Cc1ccco1	-10	62*	7	18	1
Cc1nn(C)c(C(=O)NN=Cc2cccnc2)c1Br	.	.	.	5	.
COc1ccc2c(c1)CCc1sc(NC(=O)c3ccc(C)cc3)nc1-2	0	.	-3	0	.
O=C(NCc1ccncc1)c1ccc(OCc2ccccc2)cc1	-17	36*	-2	.	-1
SMILES	TDP2 inh	CASP6 VEID inh	LEDGF integ inh	UCH37 inh	NSD2 inh
O=C(O)COn1c(-c2ccccc2)nc2ccc([N+](=O)[O-])cc21	2	43*	9	13	3
O=C(Nc1cccc2c(=O)[nH][nH]c(=O)c12)c1ccc([N+](=O)[O-])cc1	-7	42*	-2	.	4
CCOc1ccc(N2CC(C(=O)NCC(=O)Nc3ccc(F)c(F)c3F)CC2=O)cc1 (configuration not stated)	1	44*	0	1	-1
COc1cc(OC)c(-c2nn3c(C4CCCCC4)nnc3s2)cc1OC	-7	43*	0	-35	-2
COC(=O)NN=Cc1ccc(OC(=O)/C=C/c2ccco2)cc1	.	.	.	1	.
COc1ccc(CNC(=O)C2CCN(S(=O)(=O)c3ccc4nc5c(c(C(=O)O)c4c3)CCCC5)CC2)cc1	6	54*	1	.	0
COc1ccc(-c2nn(-c3ccccc3)cc2N)cc1	-11	-4	3	-139	63*
NC(=O)C1CCN(c2nc3ccccc3nc2NS(=O)(=O)c2ccc(Br)cc2)CC1	9	2	0	8	-1
COc1ccc(C=NNC(=O)COc2ccc(Cl)cc2Cl)c(C(=O)O)c1OC	.	.	.	1	.
